Screening data deposited in PubChem by Broad Institute.
A selection: hits, their analogues and other compounds. The true share with any hit is near 4.3%.
CAL PDZ FP-1: untagged CAL PDZ binding inhibitors, primary screen, biochemical, fluorescence polarization, HTS. inhibition, % at 24.9 µM. AID 602252, 2012. 300,000 tested, 0.92% active. Golgi-associated PDZ and coiled-coil motif-containing protein (Homo sapiens), Q9HD26. purified CAL PDZ, TMR-peptide fluorescence polarization, 1 h;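 active = mean inhibition of at least 30% with at least half of replicates also reaching 30%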;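 note: 0% = DMSO neutral control and 100% = excess unlabeled competitor peptide PRC23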
CAL PDZ FP-2: CAL PDZ peptide-binding inhibitors, primary screen, biochemical, fluorescence polarization, Cer-tagged CAL PDZ, HTS | purified CAL PDZ, TMR-peptide fluorescence polarization, 1 h | Golgi-associated PDZ and coiled-coil motif-containing protein (Homo sapiens), Q9HD26 | inhibition, % at 20 µM | 330,000 tested, 0.02% active;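 active = highest replicate inhibition of at least 40%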;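 note: plate controls were DMSO neutral control wells for no effect and unlabeled competitor peptide control wells for full effect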
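Test system: purified CerCALP PDZ construct; Compound dosing: one concentration, 20 µM compound; Also added: TMR-labelled reporter peptide T*-PRC34 bound in PDZ groove; Read-out: inhibition from polarization loss; Controls: unlabelled peptide and DMSO controls; Signal: FP readout, S and P plane fluorescence; Incubation: 1 h at RT.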
ALR H2O2 inh: inhibitors of human ALR sulfhydryl oxidase, primary screen, biochemical, H2O2 detection, HRP-luminol luminescence, single point; inhibition, % (no concentration beside the values); purified ALR, DTT oxidation; FAD-linked sulfhydryl oxidase ALR (Homo sapiens), P55789; 290,000 tested, 3.8% active;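 active = mean replicate inhibition above about 79%, with every replicate also reaching it, limit read from the data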
Target sequence (P55789 whole entry, looked up): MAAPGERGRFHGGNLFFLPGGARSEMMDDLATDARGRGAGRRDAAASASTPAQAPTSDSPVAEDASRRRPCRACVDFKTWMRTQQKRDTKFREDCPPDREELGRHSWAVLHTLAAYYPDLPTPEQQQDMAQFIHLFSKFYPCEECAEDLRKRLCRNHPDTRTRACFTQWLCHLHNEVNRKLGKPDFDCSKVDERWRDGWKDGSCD
Rtt109 Vps75: inhibitors of C. albicans Rtt109/Vps75 HAT, primary screen, biochemical, ThioGlo CoA-SH fluorescence, plate reader | Histone acetyltransferase RTT109 (Candida albicans (strain SC5314 / ATCC MYA-2876)), … | inhibition, % at 34.9 µM | AID 540336, 2011 | purified Rtt109/Vps75, 4 h | 330,000 tested, 0.16% active;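 active = inhibition of at least 50% in every replicate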
Target sequence (Q5AAJ8 whole entry, looked up): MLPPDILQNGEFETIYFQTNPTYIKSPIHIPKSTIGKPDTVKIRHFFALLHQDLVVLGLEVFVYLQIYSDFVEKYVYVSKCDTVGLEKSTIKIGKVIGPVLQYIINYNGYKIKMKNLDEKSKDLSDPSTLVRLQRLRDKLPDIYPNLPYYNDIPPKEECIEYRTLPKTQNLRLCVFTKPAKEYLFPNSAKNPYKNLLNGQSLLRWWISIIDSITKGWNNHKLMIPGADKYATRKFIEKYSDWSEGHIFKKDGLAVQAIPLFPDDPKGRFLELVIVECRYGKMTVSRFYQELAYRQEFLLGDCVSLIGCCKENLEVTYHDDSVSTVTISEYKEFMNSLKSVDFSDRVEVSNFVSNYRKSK
DYRK1A inh: rat Dyrk1A kinase inhibitors, primary screen, biochemical, single point, plate reader | Dual specificity tyrosine-phosphorylation-regulated kinase 1A (Rattus norvegicus), Q63470 | ADP-Glo luminescence, NFATc1 peptide | inhibition, % at 12.5 µM | 310,000 tested, 0.43% active; in the data active = inhibition above about 50%;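 note: plate controls were vehicle with enzyme for no effect and no enzyme for full effect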
Active calls of the source: *; ? = inconclusive; . = no result given.

SMILES | CAL PDZ FP-1 | CAL PDZ FP-2 | ALR H2O2 inh | Rtt109 Vps75 | DYRK1A inh
COc1ccc(NC(=S)Nc2ncccc2C)cc1OC | -2.2 | -0.2 | 83.1* | -3.4 | -0.2
CSCCC1COC(c2cccs2)=N1 (centres undefined) | 31.0* | -1.4 | -17.9 | 0.1 | .
CN(C)CCn1c2c(c(SCC(=O)Nc3ccccc3)nc1=O)CCCC2 | 2.1 | -1.6 | 47.0 | -3.7 | 7.7
Cc1ccc(N=C2CSC(=O)N2)cc1 | -4.0 | -0.1 | 25.5 | -1.3 | -2.7
COC(=O)c1ccc(Cn2cc([N+](=O)[O-])cn2)cc1 | 68.4* | 0.7 | -26.2 | -4.7 | .
C[C@H](N)C(=O)N1CCC(C(=O)N[C@@H](Cc2ccccc2)C(=O)Nc2ccc(F)cc2)CC1 | -4.5 | 1.1 | -26.1 | 1.3 | 11.9
COc1ccc(C(=O)CN2CCN(c3ncccn3)CC2)cc1 | 6.4 | 0.7 | . | -3.7 | 4.1
O=C(O)Cc1ccc(O)c(O)c1 | -1.7 | -0.1 | 98.4* | -3.4 | 3.1
COc1ccccc1NCCC(=O)OCC(=O)Nc1cc([N+](=O)[O-])ccc1F | -7.6 | -0.1 | 92.8* | -5.9 | 8.1
COC(=O)C(NNc1ccccc1C)(NC(=O)c1ccc(F)cc1)C(F)(F)F (centres undefined) | -1.7 | -2.2 | 97.9* | . | -5.6
NC(=O)c1c(NC(=O)c2ccc(F)cc2Cl)sc2c1CCC2 | -3.4 | -0.2 | 92.8* | -6.2 | -3.4
CN1C=CC=C/C1=C(\C#N)c1nc2ccccc2[nH]1 | 0.3 | -1.7 | 98.6* | -2.9 | 3.6
Cc1ccc(N2C(=O)C3C(C2=O)C2C=CC3C23CC3)c([N+](=O)[O-])c1 (centres undefined) | -3.3 | -2.4 | -5.4 | -2.9 | -2.6
CCOc1ccccc1C(=O)NCC(=O)N1CCN(Cc2ccc3c(c2)OCO3)CC1 | -4.2 | -4.9 | -2.1 | 2.0 | -0.9
NC(=O)Nc1ccc(C(=O)OCC(=O)N(Cc2ccccc2)C2CCS(=O)(=O)C2)cc1 (centres undefined) | 36.6* | -0.4 | . | . | -0.9
Cc1cc(Cl)ccc1OC(C)C(=O)Nc1ccc([N+](=O)[O-])cn1 (centres undefined) | 3.4 | 0.2 | -11.6 | 5.2 | -2.5
Cc1csc(=Nc2cccnc2)n1Cc1ccco1 | 6.5 | -1.4 | 33.8 | -0.5 | -5.7
CSc1ccccc1OCc1cc(C(=O)N(C)C(C)c2nc(C)cs2)no1 (centres undefined) | 0.5 | -1.3 | -8.3 | -0.5 | 0.0
c1ccc(SCCN2CCN(c3ccccc3)CC2)cc1 | -4.8 | -0.4 | 98.4* | 3.7 | 10.7
CC(C)(C)n1nc2c(c1NC(=O)c1cc3ccccc3o1)CS(=O)(=O)C2 | 7.1 | -1.2 | 19.8 | -0.8 | 0.8
CCOc1ccc(CNC(=O)CCCn2nc(C)c3c(C)n(-c4ccc(C)cc4)nc3c2=O)cc1 | -3.5 | -2.6 | -2.7 | 9.3 | .
CCn1c(NCc2ccc(N(C)C)cc2)nc2ccccc21 | 0.4 | -2.0 | 49.9 | 0.4 | -0.1
O=C(CSc1nnc(CNC(=O)c2c(F)cccc2Cl)o1)NCc1ccc2c(c1)OCO2 | 1.2 | -1.5 | -13.3 | 5.5 | 1.0
COc1ccc(N2CCN(CCNC(=O)C3CCN(S(=O)(=O)c4cccs4)CC3)CC2)cc1 | 0.6 | 0.0 | 11.6 | -6.1 | -2.4
NC(=O)c1ccsc1NC(=O)COC(=O)c1c(F)cccc1Cl | -4.2 | -1.4 | 25.9 | 0.6 | 19.2
SMILES | CAL PDZ FP-1 | CAL PDZ FP-2 | ALR H2O2 inh | Rtt109 Vps75 | DYRK1A inh
O=C(NNC(=S)NC(=O)c1ccccc1[N+](=O)[O-])c1ccccc1[N+](=O)[O-] | -2.0 | -2.0 | -2.0 | 1.8 | 4.7
O=C(COC(=O)c1ccc([N+](=O)[O-])s1)Nc1ncc(C(F)(F)F)cc1Cl | 70.9* | 0.9 | -20.4 | 3.4 | 2.5
CCc1ccc(N2C(=O)C(Cl)=C(Nc3ccc(C(=O)N4CCCC4)cc3)C2=O)cc1 | -3.8 | -0.2 | 18.0 | -6.6 | -2.1
CSc1ccc(CN(C)C(=O)c2cccc(S(=O)(=O)N3CCN(Cc4ccccc4)CC3)c2)cc1 | -3.0 | -2.2 | 3.8 | -5.6 | 4.6
CS(=O)(=O)N1CCN=C1SCc1ccc([N+](=O)[O-])cc1 | -3.9 | -1.3 | 98.6* | -4.6 | -8.7
Cc1[nH]c2ccccc2c1C(=O)CN1CCSCC1 | 2.1 | -2.3 | 97.2* | -2.6 | -2.6
O=C(C1CC(=O)N(c2ccc3c(c2)OCCO3)C1)N1CCN(c2ccccc2)CC1 (centres undefined) | 46.7* | -0.1 | . | 8.0 | -12.7
O=C(c1ccc(N2CCCC2=O)cc1)N1CCN(c2ccccc2O)CC1 | 1.5 | -0.5 | . | 10.4 | 2.8
CCC1C(=O)N=C(SCC(=O)Nc2nc3ccccc3s2)NC1=O (centres undefined) | 0.5 | -1.3 | 98.7* | 2.6 | 15.4
Cc1ccc(/C=N/NC(=O)CSc2nnc(-c3ccccc3)n2-c2ccc(Cl)cc2)o1 | 69.9* | -1.3 | -75.2 | 14.1 | 1.8
Cc1cc(C)nc(NC(=S)Nc2cccc(F)c2)c1 | 65.0* | 0.0 | -14.2 | 4.2 | .
c1cn2c(Nc3ccc4c(c3)OCCO4)c(-c3ccc(N4CCOCC4)cc3)nc2cn1 | -0.2 | 0.7 | ? | -3.7 | 14.3
Cn1cnnc1SCC(=O)c1cccc([N+](=O)[O-])c1 | -0.8 | -0.8 | 83.0* | -1.6 | 1.7
O=C(COc1ccc2c3c(c(=O)oc2c1)CCC3)NCc1cccnc1 | -3.3 | -0.4 | -1.4 | -9.1 | 8.0
CC(O)CNc1nc(Cl)c(C#N)s1 (centres undefined) | -0.5 | -2.4 | -4.8 | 7.0 | -0.2
c1ccc(-c2cn3ccccc3n2)cc1 | -2.4 | -1.0 | . | -1.2 | -3.3
N#C/C(=C/c1cn[nH]c1-c1cccc(Br)c1)C(=O)O | 0.6 | -1.0 | 4.9 | 6.6 | 30.7
COc1cc(C(=S)N2CCC(C)CC2)ccc1O | -2.7 | 0.2 | 89.6* | 0.8 | 2.6
Cc1sc2nc(SCC(=O)Nc3cccc(S(N)(=O)=O)c3)[nH]c(=O)c2c1C | -4.5 | -1.8 | ? | 13.0 | .
Cc1nc(N)[nH]c(=O)c1CC(=O)OCCCl | 56.2* | -0.1 | -3.6 | -7.5 | 3.1
O=C(NNC(=S)NC(=O)c1ccc(Br)cc1)c1ccc([N+](=O)[O-])cc1 | . | . | 99.6* | 0.9 | 4.7
COc1ccc(C2=NC(c3ccccc3)CO2)cc1 (centres undefined) | . | . | 1.1 | . | .
CCn1cnc2cc(NCc3ccc(C)cc3)ccc21 | -0.5 | -3.5 | 86.5* | 18.9 | -1.8
CC(C)(C)c1cc(NC(=O)c2cccc(S(=O)(=O)N3CCOCC3)c2)no1 | -4.3 | -4.1 | -4.7 | -3.3 | 9.3
